This note sets out measurements from ChEMBL document CHEMBL1152809, “Structure-activity relationships of orotidine-5'-monophosphate decarboxylase inhibitors as anticancer agents” (J Med Chem, 2009).

Calls of active or inactive are those of the source. No cut-off for these calls is given here.

The nature of series [1]: Antitumor activity against human MDA468 cells after 3 days by WST1 assay. Type of series: functional, cell-based. The note with it: MDA-MB-468, 72 h. The gist of the method:
(§1)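 Cell lines grown in Iscove's MDM with 5% FCS, 50 µM 2-mercaptoethanol, penicillin and streptomycin; suspension lines kept at 0.5-1.5 × 10^6 cells/mL, adherent lines subconfluent. Cells seeded in triplicate at 10^4 cells/100 µL. Compounds were dissolved in water and added immediately at 0 to 100 µM final. WST.1 read at 440 nm on day 3; IC50 taken from OD versus concentration plots.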

Another series has as its system OCI-AML2. The series is described as follows: Antitumor activity against human OCI-AML2 cells after 3 days by WST1 assay. Type of series: functional, cell-based. The note with it: OCI-AML2, 72 h. An outline of the steps: as §1
For series [2], the system named is MCF7. Description: Antitumor activity against human MCF7 cells up to 50 uM after 3 days by WST1 assay. Type of series: functional, cell-based. The gist of the method:
as §1

The nature of series [3]: Antitumor activity against human SKW3 cells after 3 days by WST1 assay. The settings on record: SKW3, 72 h. Type of series: functional, cell-based. The gist of the method:
as §1

The subject of the next series is SNB-19. The series is described as follows: Antitumor activity against human SNB19 cells up to 50 uM after 3 days by WST1 assay. In kind it is functional, cell-based. The gist of the method:
as §1

Series [4] is described as follows: Antitumor activity against human LOX cells after 3 days by WST1 assay. In kind it is functional, cell-based. The settings on record: 72 h. The gist of the method:
as §1

Series [5] in a line: Antitumor activity against human OCI-My 2 cells after 3 days by WST1 assay. Type of series: functional, cell-based. The settings on record: 72 h. The gist of the method:
as §1

Series [6] is described as follows: Antitumor activity against human OCI-AML1 cells after 3 days by WST1 assay. The settings on record: ML1, 72 h. In kind it is functional, cell-based. The gist of the method: as §1
In a further series the test system is OVCAR-4. Description: Antitumor activity against human OVCAR4 cells after 3 days by WST1 assay. Type of series: functional, cell-based. The settings on record: OVCAR-4, 72 h. The gist of the method:
as §1

The next series deals with T47D. The series is described as follows: Antitumor activity against human T47D cells up to 50 uM after 3 days by WST1 assay. Type of series: functional, cell-based. An outline of the steps: as §1
Series [7] is described as follows: Cytotoxicity against human CCD-967 cells up to 50 uM after 3 days by WST1 assay. In kind it is cell-based. The settings on record: ccd-967, 72 h. An outline of the steps:
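Cells grown in Iscove's MDM with 5% FCS, 50 µM 2-mercaptoethanol and antibiotics, kept subconfluent if adherent. Seeded in triplicate at 10^4 cells/100 µL with compounds (in water) added at once, 0 to 100 µM final. WST.1 formazan read at 440 nm on day 3; IC50 from OD versus concentration.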

The subject of the next series is MDA-MB-468. The series is described as follows: Antitumor activity against human MDA468 cells up to 50 uM after 3 days by WST1 assay. Type of series: functional, cell-based. The gist of the method: as §1
The subject of the next series is Hs-578T. The series is described as follows: Antitumor activity against human Hs 578T cells up to 50 uM after 3 days by WST1 assay. Type of series: functional, cell-based. The gist of the method: as §1
Another series concerns COLO 205. Description: Antitumor activity against human COLO205 cells after 3 days by WST1 assay. Type of series: functional, cell-based. The note with it: COLO 205, 72 h. The gist of the method: as §1
Series [8] deals with MCF7. Description: Antitumor activity against human MCF7 cells after 3 days by WST1 assay. The settings on record: MCF7, 72 h. Type of series: functional, cell-based. The gist of the method: as §1
For the next series, the system named is PC-3. The series is described as follows: Antitumor activity against human PC3 cells up to 50 uM after 3 days by WST1 assay. Type of series: functional, cell-based. The gist of the method: as §1
The nature of series [9]: Antitumor activity against human OCI-LY7 cells after 3 days by WST1 assay. Type of series: functional, cell-based. The note with it: OCI-Ly7, 72 h. An outline of the steps:
as §1

Regarding `[N-]=[N+]=Nc1cc(=O)[nH]c(=O)n1[C@@H]1O[C@H](CO)[C@@H](O)[C@H]1O`, the IC50 (in series [1]; in the series on OCI-AML2; in [3]; in series [4]; in series [5]; in series [6]) was more than 50 µM each time. The half-inhibitory concentration (IC50) (in the series on OVCAR-4; with COLO 205; in the series with MCF7 [8]; in series [9]) was more than 50 µM each time. Further, the outcome in the series on MCF7 [2], in the series with SNB-19, with T47D, with MDA-MB-468, in the series on Hs-578T and with PC-3 was inactive. Moreover, the Activity entry in [7] is “Not Active”.
With `COC(=O)c1cc(=O)[nH]c(=O)n1[C@@H]1O[C@H](CO)[C@@H](O)[C@H]1O`, the IC50 in [1] is more than 50 µM; in the series on OCI-AML2 it was more than 50 µM; in series [3], more than 50 µM; in series [4] it was more than 50 µM; in series [5], 42.3 µM; in series [6], more than 50 µM. Further, the IC50 (in the series with OVCAR-4; with COLO 205; with MCF7 [8]; in series [9]) was more than 50 µM in each case. The outcome in the series on MCF7 [2], with SNB-19, in the series on T47D, in the series with MDA-MB-468, with Hs-578T and in the series on PC-3 was inactive. Also, the Activity result in series [7] is on record as “Not Active”.
On to `CN(C)c1cc(=O)[nH]c(=O)[nH]1`, for which the 50% inhibitory concentration (IC50) (in series [1]; in the series with OCI-AML2; in series [3]; in [4]; in [5]; in series [6]) was more than 50 µM throughout. In addition, the IC50 (in the series with OVCAR-4; with COLO 205; in the series with MCF7 [8]; in series [9]) was more than 50 µM throughout. In addition, the result with MCF7 [2], in the series with SNB-19, in the series with T47D, in the series on MDA-MB-468, with Hs-578T and in the series with PC-3 was inactive. Also, the Activity result in [7] is “Not Active”.
Turning to `O=c1cc(O)n([C@@H]2O[C@H](CO)[C@@H](O)[C@H]2O)c(=O)[nH]1`, the IC50 (in series [1]; with OCI-AML2; in [3]; in series [4]; in series [5]; in series [6]) was more than 50 µM each time. Moreover, the half-maximal inhibitory concentration (IC50) (in the series with OVCAR-4; with COLO 205; in the series with MCF7 [8]; in series [9]) was more than 50 µM each time. Also, the outcome in the series with MCF7 [2], with SNB-19, in the series with T47D, with MDA-MB-468, in the series on Hs-578T and in the series on PC-3 was inactive. Also, the Activity result in series [7] is reported as “Not Active”.
In the case of `O=c1[nH]c(=O)n([C@@H]2O[C@H](CO)[C@@H](O)[C@H]2O)c(I)c1F`, the IC50 (in series [1]; with OCI-AML2; in series [3]; in series [4]; in series [5]; in series [6]) was more than 50 µM in each case. For the same molecule, the IC50 (in the series with OVCAR-4; with COLO 205; in the series with MCF7 [8]; in series [9]) was more than 50 µM throughout. Further, the result in the series with MCF7 [2], with SNB-19, in the series with T47D, in the series with MDA-MB-468, in the series on Hs-578T and in the series with PC-3 was inactive. Further, the Activity entry in series [7] is “Not Active”.
For the molecule `O=c1[nH]c(=O)n([C@@H]2O[C@H](CO)[C@@H](O)[C@H]2O)c(I)c1Br`, the half-inhibitory concentration (IC50) (in [1]; with OCI-AML2; in [3]; in series [4]; in series [5]; in [6]) was more than 50 µM in each case. Further, the IC50 (in the series on OVCAR-4; with COLO 205; in the series with MCF7 [8]; in series [9]) was more than 50 µM each time. Also, the outcome in the series on MCF7 [2], in the series with SNB-19, in the series with T47D, in the series on MDA-MB-468, in the series on Hs-578T and with PC-3 was inactive. Also, the Activity entry in series [7] is “Not Active”.
Turning to `O=c1cnn([C@@H]2O[C@H](COP(=O)(O)O)[C@@H](O)[C@H]2O)c(=O)[nH]1` [6-AZA-URIDINE MONOPHOSPHATE], the IC50 is more than 50 µM in series [1]; 16 µM in the series on OCI-AML2; 2.8 µM in [3]; 6.7 µM in series [4]; 18.7 µM in [5]; 6.1 µM in [6]. For the same molecule, the IC50 (with OVCAR-4; in the series with COLO 205; in the series with MCF7 [8]; in [9]) was more than 50 µM throughout. Moreover, the result in the series with MCF7 [2], with SNB-19, in the series on T47D, in the series with MDA-MB-468, in the series with Hs-578T and with PC-3 was inactive. Besides, the Activity result in series [7] is reported as “Not Active”.
For `CN(C)c1cc(=O)[nH]c(=O)n1[C@@H]1O[C@H](CO)[C@@H](O)[C@H]1O`, the IC50 (in [1]; in the series with OCI-AML2; in [3]; in series [4]; in series [5]; in series [6]) was more than 50 µM in each case. Further, the IC50 (with OVCAR-4; with COLO 205; in the series on MCF7 [8]; in series [9]) was more than 50 µM each time. The outcome in the series with MCF7 [2], in the series on SNB-19, in the series on T47D, with MDA-MB-468, in the series on Hs-578T and with PC-3 was inactive. Further, the Activity entry in [7] is “Not Active”.
On to `CCc1c(F)c(=O)[nH]c(=O)n1[C@@H]1O[C@H](CO)[C@@H](O)[C@H]1O`, for which the 50% inhibitory concentration (IC50) in [1] was determined as 5.3 µM; in [3] it was 1.2 µM; in series [4], 4.5 µM; in series [5], 1.4 µM; in [6] it was 2.1 µM; with MCF7 [8], 31.4 µM. Besides, in series [9], the IC50 came out at 1.9 µM. Further, the result in the series on SNB-19, in the series on T47D, in the series with Hs-578T and in the series on PC-3 was inactive. The Activity result in series [7] is listed as “Not Active”.
Turning to `O=c1[nH]c(=O)n([C@@H]2O[C@H](CO)[C@@H](O)[C@H]2O)cc1F` [5-FLUOROURIDINE], the outcome in the series with MCF7 [2], in the series on SNB-19, with T47D, with MDA-MB-468, in the series on Hs-578T and in the series with PC-3 was inactive. Besides, the Activity entry in series [7] is on record as “Not Active”.
On to `CC(=O)OC[C@H]1O[C@@H](n2c(I)cc(=O)[nH]c2=O)[C@H](O)[C@@H]1O`, for which the 50% inhibitory concentration (IC50) in series [1] was more than 50 µM; in the series on OCI-AML2, 11.7 µM; in [3], 1.6 µM; in series [4] it was 1.1 µM; in [5] it was 1.3 µM; in series [6], 15.2 µM. Moreover, the IC50 with OVCAR-4 is more than 50 µM; with COLO 205, more than 50 µM; with MCF7 [8], 4.4 µM; in series [9], 36.2 µM. Also, the outcome in the series with SNB-19, with T47D, with MDA-MB-468, in the series with Hs-578T and in the series with PC-3 was inactive. Also, the Activity result in series [7] is on record as “Not Active”.
